Experimental data gathered from unrelated publications.
Protocols differ between the studies behind these lines.
Target: Tyrosine-protein kinase Yes (YES1, Homo sapiens, UniProt P07947)

For `C[C@@H]1CCN(c2nccc(-c3cnn4ncccc34)n2)C1`, the remaining binding was 100% (binding; 1 µM).
With `CC(=O)N1CCC(c2ccc(C(=O)NC(=N)N)cc2C(F)(F)F)CC1` the remaining binding was 98% (cell-free assay, competition with immobilised ligand; 1 µM).
The remaining binding of `C[C@@H](c1ccc(-n2cnc3c(N)ncnc32)cc1)N1CCc2nn(C)c(Cc3ccccc3)c2C1=O` is reported as 74% (binding, competition with immobilised ligand; 0.1 µM).
For `COc1cnc(Nc2cccc(S(N)(=O)=O)c2)nc1N1CCN(c2ccccc2)C(=O)C1`, the remaining binding was 100% (binding, competition with immobilised ligand; 1 µM).
`c1cncc(-c2cccc(Nc3nccc(NC4CCCCC4)n3)c2)c1` gave a remaining binding of 28% (binding, competition with immobilised ligand; 10 µM).
`O=C(c1ccc(Nc2ncc(Cl)c(-c3cc4ccccc4s3)n2)cc1)N1CCC(N2CCCC2)CC1` gave a remaining binding of 71% (binding, competition with immobilised ligand; 1 µM).
With `C[C@H](NC(=O)c1cnc2n1[C@](C)(Cc1ccc(C#N)cc1)C(=O)N2c1cc(Cl)c(F)c(Cl)c1)C(=O)NC1(c2ccccn2)CC1` the remaining binding was 100% (cell-free assay, competition with immobilised ligand; 1 µM).
The remaining binding of `Cc1ccc(-n2nc(C(C)(C)C)cc2NC(=O)Nc2ccc(-n3c(N)c(C(N)=O)c4nc5ccccc5nc43)cc2)cc1` is reported as 9.6% (cell-free assay, competition with immobilised ligand; 1 µM).
With `C=CC(=O)N1CCC(C(=O)NCC(=O)N2CCN(c3nc(-c4cnc(N)nc4C(F)F)nc(N4CCOCC4)n3)CC2)CC1` the remaining binding was 97% (binding, competition with immobilised ligand; 1 µM).
`Cc1cnn2ncc(-c3ccnc(N(C)C)n3)c2c1` gave a remaining binding of 100% (binding; 1 µM).
`O=C(c1ccc(Nc2nccc(-c3cc4ccccc4s3)n2)cc1)N1CCC(N2CCCC2)CC1` has a remaining binding of 93% (binding, competition with immobilised ligand; 1 µM).
With `N[C@@H]1CCN(c2nccc(-c3cnn4ncccc34)n2)C1` the remaining binding was 100% (binding; 1 µM).
The remaining binding of `Cc1nc(C2CCN(C(=O)c3ccc(OC(F)(F)F)cc3N)CC2)c2ncc(N3CCN(C)CC3)cc2n1` is reported as 100% (cell-free assay, competition with immobilised ligand; 1 µM).
For `F[C@@H]1CCN(c2nccc(-c3cnn4ncccc34)n2)C1`, the remaining binding was 90% (binding; 1 µM).
`CCN1CCN(Cc2ccc(C(=O)Nc3ccc(C)c(Oc4ccc5c(c4)CC(=O)N5)c3)cc2C(F)(F)F)CC1` gave a remaining binding of 98% (binding, competition with immobilised ligand; 1 µM).
`CCC(=N\O)/C(C)=C/c1ccc(F)cc1` gave a remaining binding of 87% (cell-free assay, competition with immobilised ligand; 1 µM).
`CN(C)c1nccc(-c2cnn3ncccc23)n1` has a remaining binding of 78% (binding; 1 µM).
`O=C(Nc1c[nH]nc1C(=O)NC1CCNCC1)c1cc(F)cc(F)c1` has a remaining binding of 100% (binding, competition with immobilised ligand; 1 µM).
`CN(C)c1ncnc(-c2ccc3nc(Nc4cc(CN5CCN(C(=O)CC(F)(F)F)CC5)ccn4)[nH]c3c2)c1Cl` has a remaining binding of 76% (cell-free assay, competition with immobilised ligand; 1 µM).
`c1cnn2ncc(-c3ccnc(N4CCC45COC5)n3)c2c1` has a remaining binding of 72% (binding; 1 µM).
`CN1CCN(c2ccc(Nc3nccc(-c4cccc([N+](=O)[O-])c4)n3)cc2C(F)(F)F)CC1` has a remaining binding of 32% (binding; 10 µM).
The remaining binding of `COc1ccc2cc(OCC3(C(=O)O)CN(C(=O)c4ccc(F)cc4)C3)ccc2c1` is reported as 100% (cell-free assay, competition with immobilised ligand; 1 µM).
The remaining binding of `CN(C)c1ncc(F)c(-c2cnn3ncccc23)n1` is reported as 78% (binding; 1 µM).
With `O=C(c1ccc(Nc2ncc(Cl)c(-c3ccc(Cl)s3)n2)cc1)N1CCC(N2CCCC2)CC1` the remaining binding was 55% (binding, competition with immobilised ligand; 1 µM).
For `CSc1cccnc1N1CCN(Cc2nc3ccccc3[nH]2)CC1`, the remaining binding was 100% (cell-free assay, competition with immobilised ligand; 1 µM).
